In ChEMBL document CHEMBL5058577, “EUbOPEN Chemogenomics Library 2 (Multiplex)” (2022):

System: U2OS
Assay: Multiplex assay against U2OS
Type: toxicity, cell-based
Settings: human
Summary of the method: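 Per cents of healthy-nucleus cells form the tubulin, mitochondrial-mass and membrane-permeability phenotype values. Live cells were stained at seeding with Hoechst33342, BioTracker Green Microtubule Cytoskeleton Dye, MitoTracker Red and Annexin V Alexa Fluor 680. After compound addition they were imaged on a CQ1 microscope at 37°C and 5% CO2, and CellPathfinder machine-learning gating split them into Hoechst high-intensity objects or normal cells, normal cells into healthy, pyknosed or fragmented nuclei, and pyknosed cells into mitotic or apoptotic.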

[1] = 12 h, 1 µM, compound concentration 1 uM, replicate 1
[2] = 12 h, 1 µM, compound concentration 1 uM, replicate 2
[3] = 12 h, 10 µM, compound concentration 10 uM, replicate 1
[4] = 12 h, 10 µM, compound concentration 10 uM, replicate 2
[5] = 24 h, 1 µM, compound concentration 1 uM, replicate 1
[6] = 24 h, 1 µM, compound concentration 1 uM, replicate 2
[7] = 24 h, 10 µM, compound concentration 10 uM, replicate 1
[8] = 24 h, 10 µM, compound concentration 10 uM, replicate 2
[9] = 48 h, 1 µM, compound concentration 1 uM, replicate 1
[10] = 48 h, 1 µM, compound concentration 1 uM, replicate 2
[11] = 48 h, 10 µM, compound concentration 10 uM, replicate 1
[12] = 48 h, 10 µM, compound concentration 10 uM, replicate 2

N#Cc1cc(F)cc(-c2nc(-c3ccc(F)cn3)no2)c1
Population Apoptotic (%) [1]: 55% | Population Fragmented Nuclei (%) [1]: 24% | Population Healthy Nuclei (%) [1]: 65% | Population Hoechst High Intensity Objects (%) [1]: 1% | Population Membrane Permeable-Phenotype (%) [1]: 5% | Population Mitochondria Different-Phenotype (%) [1]: 0% | Population Mitotic Cells (%) [1]: 44% | Population Normal (%) [1]: 98% | Population Pyknosed Nuclei (%) [1]: 10% | Population Tubulin-Different-Phenotype (%) [1]: 3% | Total Cell Count [1]: 178 | Population Apoptotic (%) [2]: 100% | Population Fragmented Nuclei (%) [2]: 17% | Population Healthy Nuclei (%) [2]: 79% | Population Hoechst High Intensity Objects (%) [2]: 0% | Population Membrane Permeable-Phenotype (%) [2]: 6% | Population Mitochondria Different-Phenotype (%) [2]: 5% | Population Mitotic Cells (%) [2]: 0% | Population Normal (%) [2]: 99% | Population Pyknosed Nuclei (%) [2]: 4% | Population Tubulin-Different-Phenotype (%) [2]: 2% | Total Cell Count [2]: 101 | Population Apoptotic (%) [3]: 76% | Population Fragmented Nuclei (%) [3]: 33% | Population Healthy Nuclei (%) [3]: 59% | Population Hoechst High Intensity Objects (%) [3]: 1% | Population Membrane Permeable-Phenotype (%) [3]: 8% | Population Mitochondria Different-Phenotype (%) [3]: 2% | Population Mitotic Cells (%) [3]: 23% | Population Normal (%) [3]: 98% | Population Pyknosed Nuclei (%) [3]: 6% | Population Tubulin-Different-Phenotype (%) [3]: 2% | Total Cell Count [3]: 196 | Population Apoptotic (%) [4]: 88% | Population Fragmented Nuclei (%) [4]: 12% | Population Healthy Nuclei (%) [4]: 81% | Population Membrane Permeable-Phenotype (%) [4]: 7% | Population Mitochondria Different-Phenotype (%) [4]: 4% | Population Mitotic Cells (%) [4]: 11% | Population Tubulin-Different-Phenotype (%) [4]: 1% | Total Cell Count [4]: 151 | Population Apoptotic (%) [5]: 90% | Population Fragmented Nuclei (%) [5]: 22% | Population Healthy Nuclei (%) [5]: 66% | Population Hoechst High Intensity Objects (%) [5]: 4% | Population Membrane Permeable-Phenotype (%) [5]: 8% | Population Mitochondria Different-Phenotype (%) [5]: 0% | Population Mitotic Cells (%) [5]: 9% | Population Normal (%) [5]: 95% | Population Pyknosed Nuclei (%) [5]: 11% | Population Tubulin-Different-Phenotype (%) [5]: 4% | Total Cell Count [5]: 197 | Population Fragmented Nuclei (%) [6]: 8% | Population Healthy Nuclei (%) [6]: 84% | Population Hoechst High Intensity Objects (%) [6]: 0% | Population Membrane Permeable-Phenotype (%) [6]: 2% | Population Mitochondria Different-Phenotype (%) [6]: 3% | Population Mitotic Cells (%) [6]: 10% | Population Normal (%) [6]: 99% | Population Pyknosed Nuclei (%) [6]: 8% | Population Tubulin-Different-Phenotype (%) [6]: 2% | Total Cell Count [6]: 126 | Population Apoptotic (%) [7]: 93% | Population Fragmented Nuclei (%) [7]: 32% | Population Healthy Nuclei (%) [7]: 60% | Population Hoechst High Intensity Objects (%) [7]: 1% | Population Membrane Permeable-Phenotype (%) [7]: 7% | Population Mitochondria Different-Phenotype (%) [7]: 0% | Population Mitotic Cells (%) [7]: 6% | Population Normal (%) [7]: 98% | Population Pyknosed Nuclei (%) [7]: 7% | Population Tubulin-Different-Phenotype (%) [7]: 2% | Total Cell Count [7]: 230 | Population Apoptotic (%) [8]: 88% | Population Fragmented Nuclei (%) [8]: 9% | Population Healthy Nuclei (%) [8]: 85% | Population Hoechst High Intensity Objects (%) [8]: 0% | Population Membrane Permeable-Phenotype (%) [8]: 5% | Population Mitochondria Different-Phenotype (%) [8]: 1% | Population Mitotic Cells (%) [8]: 11% | Population Normal (%) [8]: 99% | Population Pyknosed Nuclei (%) [8]: 4% | Population Tubulin-Different-Phenotype (%) [8]: 1% | Total Cell Count [8]: 216 | Population Apoptotic (%) [9]: 96% | Population Fragmented Nuclei (%) [9]: 18% | Population Healthy Nuclei (%) [9]: 71% | Population Hoechst High Intensity Objects (%) [9]: 1% | Population Membrane Permeable-Phenotype (%) [9]: 4% | Population Mitochondria Different-Phenotype (%) [9]: 0% | Population Mitotic Cells (%) [9]: 3% | Population Normal (%) [9]: 98% | Population Pyknosed Nuclei (%) [9]: 9% | Population Tubulin-Different-Phenotype (%) [9]: 2% | Total Cell Count [9]: 290 | Population Apoptotic (%) [10]: 100% | Population Fragmented Nuclei (%) [10]: 15% | Population Healthy Nuclei (%) [10]: 79% | Population Mitochondria Different-Phenotype (%) [10]: 3% | Population Mitotic Cells (%) [10]: 0% | Population Pyknosed Nuclei (%) [10]: 5% | Population Tubulin-Different-Phenotype (%) [10]: 1% | Total Cell Count [10]: 199 | Population Apoptotic (%) [11]: 85% | Population Fragmented Nuclei (%) [11]: 30% | Population Healthy Nuclei (%) [11]: 62% | Population Hoechst High Intensity Objects (%) [11]: 1% | Population Membrane Permeable-Phenotype (%) [11]: 6% | Population Mitochondria Different-Phenotype (%) [11]: 2% | Population Mitotic Cells (%) [11]: 14% | Population Normal (%) [11]: 98% | Population Pyknosed Nuclei (%) [11]: 7% | Population Tubulin-Different-Phenotype (%) [11]: 3% | Total Cell Count [11]: 282 | Population Apoptotic (%) [12]: 94% | Population Fragmented Nuclei (%) [12]: 10% | Population Healthy Nuclei (%) [12]: 84% | Population Membrane Permeable-Phenotype (%) [12]: 4% | Population Mitotic Cells (%) [12]: 5% | Population Pyknosed Nuclei (%) [12]: 5% | Population Tubulin-Different-Phenotype (%) [12]: 2% | Total Cell Count [12]: 344
